Results reported in publication PMC7280087 (Drug Design, Development and Therapy, 2020).

Key:
[1] = type: in vivo, Sprague-Dawley rats; details: single-dose group (voriconazole 30 mg/kg); vonoprazan 10 mg/kg oral; rats
[2] = molecular target: vonoprazan metabolism in rat liver microsomes; test: Inhibition of vonoprazan metabolism by voriconazole in rat liver microsomes; type: in vitro ADME; details: RLM; for mode of inhibition of vonoprazan metabolism: Lineweaver–Burk plot, Ki ≠ αKi
How it was run: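 Rat liver microsomes were prepared in-house and used at 0.44 mg/mL, with 1 mM NADPH in 100 mM potassium phosphate (pH 7.4) in a 200 µL volume. Test inhibitor was at 0, 1.5, 3, 6 and 12 μM and substrate at 5, 10, 20 and 40 μM. Incubation ran 50 min at 37°C, was stopped by −80°C cooling, then acetonitrile plus IS was added. Substrate was quantified by LC-MS/MS, with Lineweaver–Burk and secondary plots giving Ki and αKi.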

[3] = 0-12 μM voriconazole, 5-40 μM vonoprazan, Lineweaver–Burk secondary plot

## CNCc1cc(-c2ccccc2F)n(S(=O)(=O)c2cccnc2)c1 [Vonoprazan, vonoprazan]
[1]
  decrease of CLz/F compared with the control group: 2.7 fold

## C[C@@H](c1ncncc1F)[C@](O)(Cn1cncn1)c1ccc(F)cc1F [Voriconazole, voriconazole]
[2]; [3]
  Ki: 2690 nM
  αKi: 5.32 µM
[2]
  mode of inhibition of vonoprazan metabolism: mixed inhibition
[2]; listed as voriconazole
  mode of inhibition of vonoprazan metabolism: mixed type
